ChEMBL document CHEMBL1158483, “N-O-isopropyl sulfonamido-based hydroxamates: design, synthesis and biological evaluation of selective matrix metalloproteinase-13 inhibitors as potential therapeutic agents for osteoarthritis” (J Med Chem, 2009)
Calls of active or inactive are those of the source. No cut-off for these calls is given here.

How the values were obtained:
Stromelysin-1 = Stromelysin-1 (Homo sapiens, UniProt P08254); assay: Inhibition of MMP3
How it was run: (§1)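 Human recombinant enzymes in Tris 50 mM pH 7.5, NaCl 150 mM, CaCl2 10 mM, Brij 35 0.05%, DMSO 1%. Final enzyme: MMP-1 2.0 nM, MMP-2 2.9, MMP-3 5, MMP-8 1.5, MMP-9 2.7, MMP-14 cd 1, MMP-16 cd 15, TACE 7.5 nM. Pro-MMP-1/-2/-8 activated with APMA 2 mM, pro-MMP-9 with APMA 1 mM, each 1 h at 37 °C. Pro-MMP-3 activated with trypsin 5 µg/mL for 30 min at 37 °C, then soybean trypsin inhibitor.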

Neutrophil collagenase = Neutrophil collagenase (Homo sapiens, UniProt P22894); assay: Inhibition of MMP8; how it was run: as §1
[1] = target: Matrix metalloproteinase-9 (Homo sapiens, UniProt P14780); assay: Inhibition of MMP9; how it was run: as §1
Interstitial collagenase [2] = target: T1, Interstitial collagenase (Homo sapiens, UniProt P03956); assay: Inhibition of MMP1; how it was run: as §1
T1 sequence (P03956 whole entry): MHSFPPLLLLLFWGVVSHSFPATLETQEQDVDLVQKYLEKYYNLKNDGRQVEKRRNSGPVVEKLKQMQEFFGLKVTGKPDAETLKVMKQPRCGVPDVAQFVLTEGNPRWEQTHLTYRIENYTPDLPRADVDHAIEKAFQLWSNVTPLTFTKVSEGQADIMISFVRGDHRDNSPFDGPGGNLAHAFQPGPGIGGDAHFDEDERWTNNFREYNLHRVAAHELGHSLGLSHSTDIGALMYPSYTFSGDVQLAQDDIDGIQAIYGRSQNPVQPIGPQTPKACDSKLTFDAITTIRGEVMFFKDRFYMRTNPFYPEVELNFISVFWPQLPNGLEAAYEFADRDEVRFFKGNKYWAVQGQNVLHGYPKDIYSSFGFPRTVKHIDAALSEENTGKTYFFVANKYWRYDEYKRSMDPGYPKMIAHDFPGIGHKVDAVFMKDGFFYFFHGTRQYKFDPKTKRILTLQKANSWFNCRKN

[3] = target: 72 kDa type IV collagenase (Homo sapiens, UniProt P08253); assay: Inhibition of MMP2; how it was run: as §1
Collagenase 3 [4] = target: T2, Collagenase 3 (Homo sapiens, UniProt P45452); assay: Inhibition of MMP13
[5] = target: Matrix metalloproteinase-14 (Homo sapiens, UniProt P50281); assay: Inhibition of human recombinant MMP14; how it was run: as §1
[6] = target: Matrix metalloproteinase-16 (Homo sapiens, UniProt P51512); assay: Inhibition of human recombinant MMP16; how it was run: as §1
[7] = target: Disintegrin and metalloproteinase domain-containing protein 17 (Homo sapiens, UniProt P78536); assay: Inhibition of TACE; how it was run: as §1
Interstitial collagenase [8] = target: T1, Interstitial collagenase; assay: Inhibition of MMP1-mediated collagen degradation by SDS-PAGE
How it was run: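 Full-length MMP-1 (0.5 nM) preincubated with inhibitor (0–10 µM) for 2 h at 25 °C in Tris-HCl 50 mM pH 7.5, NaCl 150 mM, CaCl2 5 mM, Brij-35 0.05%, NaN3 0.02%. Guinea-pig skin acid-soluble collagen (final 1.35 mg/mL) added, 16 h at 25 °C, stopped with EDTA. Full-length and 3/4-fragment α2 chains quantified by densitometry after 7.5% SDS-PAGE with Coomassie stain; IC50 derived.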

Collagenase 3 [9] = target: T2, Collagenase 3; assay: Inhibition of MMP13-mediated collagen degradation by SDS-PAGE
Sus scrofa [10] = species: Sus scrofa; assay: Inhibition of MMP13-mediated collagen degradation in long term IL-1-alpha-stimulated pig articular cartilage explant culture assessed as hydroxyproline release at 10 uM
How it was run: (§2)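 Porcine metacarpophalangeal cartilage explants from 3–9-month pigs were rested 24 h with serum, then 3 days serum-free. They were stimulated with IL-1α 10 ng/mL plus inhibitor at 0.1, 1 or 10 µM in serum-free DMEM, with medium changed every 3–4 days. Hydroxyproline was measured in the medium after 6 N HCl hydrolysis, using chloramine T/DMBA and absorbance at 560 nm against a standard curve. Cumulative release was corrected for unstimulated background.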

Sus scrofa [11] = species: Sus scrofa; assay: Inhibition of MMP13-mediated collagen degradation in long term IL-1-alpha-stimulated pig articular cartilage explant culture assessed as hydroxyproline release; how it was run: as §2
Sus scrofa [12] = species: Sus scrofa; assay: Inhibition of MMP13-mediated collagen degradation in long term IL-1-alpha-stimulated pig articular cartilage explant culture assessed as hydroxyproline release at 1 uM; how it was run: as §2

Chain of Stromelysin-1 (P08254 whole entry): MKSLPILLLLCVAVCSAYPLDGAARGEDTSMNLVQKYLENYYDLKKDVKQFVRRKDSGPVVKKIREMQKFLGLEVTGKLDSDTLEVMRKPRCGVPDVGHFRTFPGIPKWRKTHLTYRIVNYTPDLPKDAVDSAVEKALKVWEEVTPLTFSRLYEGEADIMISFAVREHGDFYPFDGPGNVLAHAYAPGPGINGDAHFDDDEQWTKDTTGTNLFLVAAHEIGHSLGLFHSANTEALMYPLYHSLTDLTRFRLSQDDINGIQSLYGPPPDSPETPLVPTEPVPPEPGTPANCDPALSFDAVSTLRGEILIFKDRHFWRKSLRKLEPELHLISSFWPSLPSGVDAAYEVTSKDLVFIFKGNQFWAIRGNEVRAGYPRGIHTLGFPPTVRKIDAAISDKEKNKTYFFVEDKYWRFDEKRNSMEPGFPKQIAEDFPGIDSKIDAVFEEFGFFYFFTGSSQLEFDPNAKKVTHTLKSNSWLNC
Chain of Neutrophil collagenase (P22894 whole entry): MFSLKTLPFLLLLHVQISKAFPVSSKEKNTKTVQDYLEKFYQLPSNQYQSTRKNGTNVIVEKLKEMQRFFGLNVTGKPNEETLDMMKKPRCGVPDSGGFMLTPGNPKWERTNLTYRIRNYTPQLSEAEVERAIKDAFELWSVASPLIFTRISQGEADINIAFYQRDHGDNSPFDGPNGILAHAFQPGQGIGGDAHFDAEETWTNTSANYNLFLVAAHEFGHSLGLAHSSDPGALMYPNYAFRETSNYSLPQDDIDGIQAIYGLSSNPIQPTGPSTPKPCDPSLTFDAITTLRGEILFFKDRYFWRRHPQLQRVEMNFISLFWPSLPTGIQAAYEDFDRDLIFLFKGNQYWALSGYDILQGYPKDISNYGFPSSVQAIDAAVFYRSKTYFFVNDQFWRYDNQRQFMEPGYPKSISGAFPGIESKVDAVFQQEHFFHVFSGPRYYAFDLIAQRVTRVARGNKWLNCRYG
Chain of Matrix metalloproteinase-9 (P14780 whole entry): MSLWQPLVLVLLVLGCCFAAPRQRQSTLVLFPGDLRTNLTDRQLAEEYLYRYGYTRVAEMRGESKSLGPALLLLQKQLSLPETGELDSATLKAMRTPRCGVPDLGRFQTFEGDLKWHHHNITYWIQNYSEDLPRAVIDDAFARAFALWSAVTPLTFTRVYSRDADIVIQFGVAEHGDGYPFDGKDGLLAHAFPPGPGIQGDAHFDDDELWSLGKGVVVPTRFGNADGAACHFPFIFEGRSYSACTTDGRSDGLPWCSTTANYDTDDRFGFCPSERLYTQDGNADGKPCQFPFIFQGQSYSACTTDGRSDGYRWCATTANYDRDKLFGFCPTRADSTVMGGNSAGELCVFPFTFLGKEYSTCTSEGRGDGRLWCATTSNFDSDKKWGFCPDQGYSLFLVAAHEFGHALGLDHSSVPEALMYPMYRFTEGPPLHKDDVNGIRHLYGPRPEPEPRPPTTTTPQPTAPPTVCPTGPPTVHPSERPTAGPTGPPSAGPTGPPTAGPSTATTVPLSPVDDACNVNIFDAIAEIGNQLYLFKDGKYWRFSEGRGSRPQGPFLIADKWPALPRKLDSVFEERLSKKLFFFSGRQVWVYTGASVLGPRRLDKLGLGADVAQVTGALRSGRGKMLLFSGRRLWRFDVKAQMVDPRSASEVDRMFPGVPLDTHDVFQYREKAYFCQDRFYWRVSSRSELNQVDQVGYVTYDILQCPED
Chain of Disintegrin and metalloproteinase domain-containing protein 17 (P78536 whole entry, the tested form may be a part): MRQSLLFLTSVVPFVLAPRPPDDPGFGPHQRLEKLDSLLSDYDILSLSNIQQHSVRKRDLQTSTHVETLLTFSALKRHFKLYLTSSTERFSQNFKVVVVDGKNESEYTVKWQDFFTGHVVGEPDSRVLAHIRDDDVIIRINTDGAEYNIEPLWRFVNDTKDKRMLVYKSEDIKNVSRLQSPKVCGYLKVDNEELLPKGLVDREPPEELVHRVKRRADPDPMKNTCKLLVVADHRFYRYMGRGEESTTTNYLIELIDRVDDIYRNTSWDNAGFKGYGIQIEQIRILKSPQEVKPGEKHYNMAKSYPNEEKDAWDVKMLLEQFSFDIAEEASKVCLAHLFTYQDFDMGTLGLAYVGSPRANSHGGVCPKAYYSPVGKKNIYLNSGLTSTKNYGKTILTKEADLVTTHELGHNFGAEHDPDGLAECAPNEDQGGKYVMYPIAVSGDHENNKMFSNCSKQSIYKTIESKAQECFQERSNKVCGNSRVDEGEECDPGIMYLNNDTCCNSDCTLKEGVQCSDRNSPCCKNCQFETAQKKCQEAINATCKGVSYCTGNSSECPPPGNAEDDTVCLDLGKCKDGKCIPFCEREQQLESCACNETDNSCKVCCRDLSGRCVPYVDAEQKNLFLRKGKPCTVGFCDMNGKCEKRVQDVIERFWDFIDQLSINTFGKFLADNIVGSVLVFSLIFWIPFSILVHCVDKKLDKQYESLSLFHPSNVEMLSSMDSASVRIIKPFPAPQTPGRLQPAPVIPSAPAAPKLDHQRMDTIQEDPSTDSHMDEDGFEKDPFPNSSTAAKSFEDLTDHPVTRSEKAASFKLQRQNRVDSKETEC
Chain of 72 kDa type IV collagenase (P08253 whole entry): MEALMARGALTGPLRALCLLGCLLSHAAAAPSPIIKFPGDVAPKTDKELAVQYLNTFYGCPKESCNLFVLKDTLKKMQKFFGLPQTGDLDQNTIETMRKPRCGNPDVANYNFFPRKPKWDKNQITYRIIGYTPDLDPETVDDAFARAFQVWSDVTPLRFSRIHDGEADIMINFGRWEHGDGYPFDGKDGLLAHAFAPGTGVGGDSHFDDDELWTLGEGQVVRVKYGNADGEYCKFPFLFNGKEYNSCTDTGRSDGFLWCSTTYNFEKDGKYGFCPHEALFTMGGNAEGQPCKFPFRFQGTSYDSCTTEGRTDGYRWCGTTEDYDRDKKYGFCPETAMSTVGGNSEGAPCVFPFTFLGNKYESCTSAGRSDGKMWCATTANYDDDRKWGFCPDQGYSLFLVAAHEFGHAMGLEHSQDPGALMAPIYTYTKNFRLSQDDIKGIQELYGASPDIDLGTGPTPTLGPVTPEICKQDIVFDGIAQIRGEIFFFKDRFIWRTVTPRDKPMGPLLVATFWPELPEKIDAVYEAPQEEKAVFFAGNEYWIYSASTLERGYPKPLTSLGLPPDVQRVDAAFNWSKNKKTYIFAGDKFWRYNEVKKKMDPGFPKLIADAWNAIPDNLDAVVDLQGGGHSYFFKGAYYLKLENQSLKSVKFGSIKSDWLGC
Chain of Matrix metalloproteinase-16 (P51512 whole entry, the tested form may be a part): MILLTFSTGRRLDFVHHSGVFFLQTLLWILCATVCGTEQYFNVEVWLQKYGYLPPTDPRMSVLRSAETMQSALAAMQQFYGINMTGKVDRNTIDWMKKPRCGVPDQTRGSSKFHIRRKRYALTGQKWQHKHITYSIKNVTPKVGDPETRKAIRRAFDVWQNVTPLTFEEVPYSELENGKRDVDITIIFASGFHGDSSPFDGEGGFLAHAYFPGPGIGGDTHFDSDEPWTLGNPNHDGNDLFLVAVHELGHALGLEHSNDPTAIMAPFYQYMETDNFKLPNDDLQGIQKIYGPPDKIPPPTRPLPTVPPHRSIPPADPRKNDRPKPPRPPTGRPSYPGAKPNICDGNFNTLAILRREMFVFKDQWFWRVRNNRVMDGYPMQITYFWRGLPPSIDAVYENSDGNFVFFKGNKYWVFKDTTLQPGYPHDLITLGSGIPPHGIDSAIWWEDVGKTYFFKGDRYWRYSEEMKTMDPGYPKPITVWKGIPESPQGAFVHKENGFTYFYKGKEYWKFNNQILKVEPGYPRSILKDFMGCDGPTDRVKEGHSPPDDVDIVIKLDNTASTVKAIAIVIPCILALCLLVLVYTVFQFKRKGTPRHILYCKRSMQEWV

IC50 (Stromelysin-1)	IC50 (Neutrophil collagenase)	IC50 [1]	IC50 (Interstitial collagenase [2])	IC50 [3]	IC50 (Collagenase 3 [4])	IC50 [5]	Ki [3]	Ki (Collagenase 3 [4])	IC50 [6]	IC50 [7]	IC50 (Interstitial collagenase [8])	IC50 (Collagenase 3 [9])	inhibition (Sus scrofa [10])	SMILES	inhibition (Sus scrofa [11])	inhibition (Sus scrofa [12])
710 nM	3600 nM	2300 nM	5600 nM	74 nM	41 nM	2800 nM								CC(C)ON(CC(=O)NO)S(=O)(=O)c1ccc(/C=C/c2ccc(-c3ccccc3)cc2)cc1		
5900 nM	260 nM		12000 nM		45 nM	2300 nM	13 nM	20 nM	900 nM	> 100000 nM	2900 nM	25 nM	Active	CC(C)ON(CC(=O)NO)S(=O)(=O)c1ccc(-c2ccccc2)cc1	Dose-dependent effect	
9100 nM	440 nM	3200 nM	20000 nM	310 nM	600 nM	6500 nM								CC(C)ON(CC(=O)NO)S(=O)(=O)c1ccc(-c2ccc(F)cc2)s1		
4300 nM	140 nM	680 nM	> 10000 nM	56 nM	91 nM	2400 nM								CCc1ccc(-c2ccc(S(=O)(=O)N(CC(=O)NO)OC(C)C)s2)cc1		
320 nM	7 nM	34 nM	610 nM	2 nM	2.8 nM	70 nM					970 nM	2.4 nM		O=C(CNS(=O)(=O)c1ccc(-c2ccccc2)cc1)NO		
920 nM	48 nM	34 nM	4800 nM	12 nM	39 nM	530 nM					4100 nM	9.4 nM		CC(C)CN(CC(=O)NO)S(=O)(=O)c1ccc(-c2ccccc2)cc1		
1800 nM	65 nM	160 nM	13000 nM	4.2 nM	10 nM	1000 nM	3.8 nM	5.8 nM						COc1ccc(-c2ccc(S(=O)(=O)N(CC(=O)NO)OC(C)C)cc2)cc1		

Second part, the compound before the results:

SMILES	IC50 (Stromelysin-1)	IC50 (Neutrophil collagenase)	IC50 [1]	IC50 (Interstitial collagenase [2])	IC50 [3]	IC50 (Collagenase 3 [4])	IC50 [5]	Ki [3]	Ki (Collagenase 3 [4])	IC50 [6]	IC50 [7]	IC50 (Interstitial collagenase [8])	IC50 (Collagenase 3 [9])	inhibition (Sus scrofa [10])	inhibition (Sus scrofa [11])	inhibition (Sus scrofa [12])
CSc1ccc(-c2ccc(S(=O)(=O)N(CC(=O)NO)OC(C)C)cc2)cc1	1300 nM	37 nM	77 nM	3300 nM	1.5 nM	7.2 nM	320 nM									
CC(C)ON(CC(=O)NO)S(=O)(=O)c1ccc(-c2ccc(OCc3ccc(Cl)cc3)cc2)cc1	1800 nM	1700 nM	1100 nM	13000 nM	40 nM	19 nM	3400 nM	25 nM	8.2 nM	15000 nM	35000 nM					
CC(C)ON(CC(=O)NO)S(=O)(=O)c1ccc(Oc2ccccc2)cc1	1200 nM	66 nM	110 nM	59000 nM	26 nM	63 nM	590 nM									
CCCCOc1ccc(-c2ccc(S(=O)(=O)N(CC(=O)NO)OC(C)C)cc2)cc1	1600 nM	560 nM	44 nM	11000 nM	5.5 nM	15 nM	5500 nM									
COc1ccc(-c2ccc(S(=O)(=O)N(CC(=O)NO)OC(C)C)s2)cc1	1200 nM	110 nM	250 nM	> 10000 nM	17 nM	25 nM	> 1000 nM									
CC(C)ON([C@@H](C(=O)NO)C(C)C)S(=O)(=O)c1ccc(-c2ccc(OCc3ccc(Cl)cc3)cc2)cc1	180 nM	63 nM	69 nM	48000 nM	9.6 nM	3 nM	14000 nM	54 nM	29 nM	5000 nM	> 100000 nM	15000 nM	1.4 nM		Dose-dependent effect	Active
CCCCc1ccc(C#Cc2ccc(S(=O)(=O)N(CC(=O)NO)OC(C)C)s2)cc1	4300 nM	7600 nM	4400 nM	13000 nM	360 nM	260 nM	11000 nM									
